Results on 1 molecule are retold here after paper PMC5071122 (The Pediatric infectious disease journal, 2016).

Where two headings read alike, the source gives them in different places. Starred links: 1 amine or outer side, 2 acyl side, 3 side chain; linkers in the order of their positions; H or OH if unused. Positions of bridges follow the written chain, without caps; N, C: chain ends. Non-standard residues stand in square brackets, D forms with d. Residues, ends and D or L forms follow the SMILES beside them. *: point of attachment. hTyr(3S-OH,4S-OH,3'-OSO3H) = N[C@H](C(=O)O)[C@H](O)[C@@H](O)c1ccc(O)c(OS(=O)(=O)O)c1; Orn(4R-OH,5R-OH) = O=C([C@H](C[C@@H](O)[C@@H](O)N[*:3])N[*:1])[*:2]; Pro(3S-OH,4S-Me) = C[C@H]1CN[C@H](C(=O)O)[C@H]1O; X1 = CCCCCOc1ccc(-c2cc(-c3ccc(C(=O)*)cc3)no2)cc1; Gln(3R-OH) = NC(=O)C[C@@H](O)[C@H](N)C(=O)O; Hyp = O=C(O)[C@@H]1C[C@@H](O)CN1 Where only a bound is given, the exact number is not on record here.

The conditions of data set [1]: cited from earlier work.
The conditions of data set [2]: cited from earlier work. This is another data set of the same source.
Data set [3] in a line: Open-label PK trial of IV micafungin in infants on ECMO. Conditions: human, in vivo.
For data set [4] the following is noted: phase III efficacy trial, used as target efficacy exposure; cited from earlier work.
Data set [5] has as its system Candida spp. Conditions: ref 6-8; cited from earlier work.
The conditions of data set [6]: infants and children receiving micafungin; cited from earlier work.
For data set [7] the following is noted: cited from earlier work. This is another data set of the same source.
The conditions of data set [8]: via hepatic transporter proteins; cited from earlier work.
Data set [9] can be described thus: Safety: adverse events in infants on ECMO receiving micafungin. In kind it is in vivo.
For data set [10] the following is noted: ref 33; cited from earlier work.
Data set [11] can be described thus: Observed micafungin exposure. In kind it is in vivo, infants. The settings on record: 4 mg/kg IV every 24h. In outline:
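Infants on ECMO, prophylactic arm, given IV test compound 4 mg/kg every 24h for up to 8 days. EDTA arterial plasma sampled around dose 4, from pre-infusion to 22-24h post-infusion, and assayed by HPLC-fluorescence (LLOQ 0.05 mg/L). AUC0-24 was computed from observed data by the linear-up log-down trapezoidal method and compared with the therapeutic target of 75-139 mg*h/L.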

The conditions of data set [12]: neonatal trial of 15 mg/kg/day; standard deviation 99; cited from earlier work.

Consider `CCCCCOc1ccc(-c2cc(-c3ccc(C(=O)N[C@H]4C[C@@H](O)[C@@H](O)NC(=O)[C@@H]5[C@@H](O)[C@@H](C)CN5C(=O)[C@H]([C@H](O)CC(N)=O)NC(=O)[C@H]([C@H](O)[C@@H](O)c5ccc(O)c(OS(=O)(=O)O)c5)NC(=O)[C@@H]5C[C@@H](O)CN5C(=O)[C@H]([C@@H](C)O)NC4=O)cc3)no2)cc1` [micafungin] (X1-[Orn(4R-OH,5R-OH)]T[Hyp][hTyr(3S-OH,4S-OH,3'-OSO3H)][Gln(3R-OH)][Pro(3S-OH,4S-Me)]; lactam 1-C), for which the “V reported in infants not on ECMO” value in data set [1] (ref 15, 25) was 0.34 to 0.54 L/kg. Besides, the “CL, previously reported values for infants not supported by ECMO” value in data set [1] (ref 19, 24-26) is 0.333 to 0.65 mL/min/kg. Further, the “Time reconstituted micafungin is stable” value in data set [2] (reconstituted, room temperature, exposed to light) was “up to 24 hours”. Also, the Light sensitivity entry in data set [2] (ref 16) is recorded as “light-sensitive”. Moreover, in data set [3], the Vd worked out at 0.64 L/kg and the clearance was 0.683 mL/min/kg. In addition, in data set [4], the “AUC0-24 range, exposure of adult participants who cleared their fungal infection” value was 75 to 139 µg·h/mL. Moreover, in [5], the “Activity against a broad spectrum of Candida spp” value is “fungicidal” and the Biofilm penetration result is listed as “can penetrate biofilms”. In data set [6], the “Hypokalemia, proportion of infants and children” value is on record as 2%; the “Liver toxicity, proportion of infants and children” value is given as 3%. In addition, the Protein bound in data set [7] (ref 14) is above 99%. Besides, in data set [7] (ref 33), the Protein bound is given as above 99%. Moreover, the “Excreted primarily unchanged into bile and feces” value in data set [8] is listed as 71%. The “Deaths considered related to micafungin” value in [9] (12 infants on ECMO, study period) is reported as “None”. In addition, the Tolerability result in data set [9] (cohort of infants supported by ECMO) was “well tolerated”. In data set [10], the logP was −1.5. Further, in data set [11] (after dose 1 and 4, Two/4 infants), the “Infants with a hemofilter achieving AUC0-24 within or above the therapeutic target range” value is recorded as 50%. In addition, in data set [11] (prophylactic arm, 3/5 infants sampled around dose 4), the “Infants within the therapeutic range after dose 4” value came to 60%. For the same molecule, the “Infants achieving the therapeutic exposure target (75-139 mg*h/L) after a single dose” value in data set [11] (prophylactic arm, 5/11 infants) is recorded as 45%. The “Mean (standard deviation) exposure deemed safe” value in data set [12] is 438 µg·h/mL.

Broadly, the Vd is the apparent volume that relates the amount in the body to the concentration in plasma or blood. A low value points to little distribution into tissue. The term clearance denotes the volume of plasma or blood freed of the substance per unit of time. A high value points to a high capacity for elimination. By logP is commonly meant a log measure of how a compound divides between an organic and an aqueous phase.
